One series has as its system MDA-MB-435. Kind of series: Antiproliferative activity against human MDA-MB-435 cells assessed as reduction in cell viability incubated for 72 hrs by MTT assay. Format: functional, cell-based. The settings on record: MDA-MB-435, 72 h. An outline of the steps:
(§1)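 MTT viability assay. ATCC cell lines were grown in designated medium with 10% FBS at 37 °C, 5% CO2. Cells seeded at 1500−30000 per well and incubated 24 h, then exposed to compound (0−10 μg/mL) for 72 h. MTT added for 2−4 h. Formazan dissolved in DMSO (adherent) or acidified SDS overnight (suspension), absorbance read at 570 nm. Triplicates; IC50 calculated.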
For orientation: Tetrazolium assays rely on reduction of a dye to a coloured formazan, in cell work by metabolically active cells.

For series [1], the system named is MDA-MB-231. Kind of series: Antiproliferative activity against human MDA-MB-231 cells assessed as reduction in cell viability incubated for 72 hrs by MTT assay. Format: functional, cell-based. The following applies: MDA-MB-231, 72 h. In outline: as §1
For series [2], the system named is MDA-MB-231. Briefly: Antitumor activity against human MDA-MB-231 cells xenografted in SCID mouse assessed as tumor growth inhibition at 40 mg/kg, po qd for 21 days and measured every 3 days. Format: functional. The following applies: MDA-MB-231, po, 504 h, time 21 day. An outline of the steps:
(§2)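 SCID mice (5−6 weeks) injected subcutaneously with 100 μL of cells at 5 × 10^7/mL. At 150−200 mm3 mice randomized, 6 per group. Oral compounds given in water with 25% PEG400 plus 5% DMSO; paclitaxel given 10 mg/kg/week iv. Tumor volume a×b²/2 and body weight measured every 3 days. Inhibition rate (c−d)/c×100% against vehicle control.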
A general note: A xenograft is tissue or cells of one species grown in another, often human tumour cells in immunodeficient mice.

The nature of series [3]: Toxicity in SCID mouse xenografted with MDA-MB-231 cells assessed as change in body weight at 40 mg/kg, po qd for 21 days and measured every 3 days. The settings on record: in vivo, 504 h, dose 40 mg/kg/day, time 21 day. Format: organism-based. An outline of the steps: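 Exponential-phase cells washed and injected subcutaneously (5 × 10^6 cells in 100 μL) into 5–6-week SCID mice. At 150–200 mm3, mice randomised to groups of 6. Oral dosing daily in water with 25% PEG400 and 5% DMSO; paclitaxel 10 mg/kg weekly by tail vein. Body weight measured every 3 days and side effects checked daily.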

A further series concerns HepG2. Briefly: Antiproliferative activity against human HepG2 cells assessed as reduction in cell viability incubated for 72 hrs by MTT assay. Format: ADME, cell-based. The following applies: HepG2, 72 h.
Series [4] in a line: Toxicity in SCID mouse xenografted with MDA-MB-231 cells assessed as animal death at 40 mg/kg, po qd for 21 days. Format: organism-based. The settings on record: in vivo, dose 40 mg/kg/day, time 21 day, read-out: Activity. In outline: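 SCID mice aged 5–6 weeks were injected subcutaneously with 100 μL of MDA-MB-231 cells resuspended at 5 × 10^7 per mL. When tumours reached 150–200 mm3, mice were randomised into groups of 3 or 6. Dosing was oral and daily, in sterile water with 25% PEG400 plus 5% DMSO. Side effects were checked daily and body weight every 3 days.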

Series [5] deals with MDA-MB-231. Briefly: Antitumor activity against human MDA-MB-231 cells xenografted in SCID mouse assessed as tumor growth inhibition at 40 mg/kg, po qd for 15 days and measured every 3 days. The settings on record: MDA-MB-231, po, 360 h, time 15 day. Format: functional. An outline of the steps: as §2
Series [6] can be described thus: Toxicity in SCID mouse xenografted with MDA-MB-231 cells assessed as change in body weight at 40 mg/kg, po qd for 15 days and measured every 3 days. Format: organism-based. The settings on record: in vivo, 360 h, dose 40 mg/kg/day, time 15 day.
Series [7] has as its target Voltage-gated inwardly rectifying potassium channel KCNH2 (Homo sapiens, UniProt Q12809). Briefly: Inhibition of human ERG expressed in CHO cells at -80 mV holding potential by automated Qpatch electrophysiological assay. (In patch-clamp work, channel activity is measured electrically.)
The nature of series [8]: Toxicity in SCID mouse xenografted with MDA-MB-231 cells assessed as animal death at 40 mg/kg, po qd for 15 days. Format: organism-based. The following applies: in vivo, dose 40 mg/kg/day, time 15 day, read-out: Activity.

pIC50: −log10 of the molar value.

Broadly, the pIC50 is the negative decadic logarithm of the IC50, by convention in mol/L. One may read the inhibition in vivo as the relative decrease from the control value, in per cent.

Chain of Voltage-gated inwardly rectifying potassium channel KCNH2 (Q12809 whole entry): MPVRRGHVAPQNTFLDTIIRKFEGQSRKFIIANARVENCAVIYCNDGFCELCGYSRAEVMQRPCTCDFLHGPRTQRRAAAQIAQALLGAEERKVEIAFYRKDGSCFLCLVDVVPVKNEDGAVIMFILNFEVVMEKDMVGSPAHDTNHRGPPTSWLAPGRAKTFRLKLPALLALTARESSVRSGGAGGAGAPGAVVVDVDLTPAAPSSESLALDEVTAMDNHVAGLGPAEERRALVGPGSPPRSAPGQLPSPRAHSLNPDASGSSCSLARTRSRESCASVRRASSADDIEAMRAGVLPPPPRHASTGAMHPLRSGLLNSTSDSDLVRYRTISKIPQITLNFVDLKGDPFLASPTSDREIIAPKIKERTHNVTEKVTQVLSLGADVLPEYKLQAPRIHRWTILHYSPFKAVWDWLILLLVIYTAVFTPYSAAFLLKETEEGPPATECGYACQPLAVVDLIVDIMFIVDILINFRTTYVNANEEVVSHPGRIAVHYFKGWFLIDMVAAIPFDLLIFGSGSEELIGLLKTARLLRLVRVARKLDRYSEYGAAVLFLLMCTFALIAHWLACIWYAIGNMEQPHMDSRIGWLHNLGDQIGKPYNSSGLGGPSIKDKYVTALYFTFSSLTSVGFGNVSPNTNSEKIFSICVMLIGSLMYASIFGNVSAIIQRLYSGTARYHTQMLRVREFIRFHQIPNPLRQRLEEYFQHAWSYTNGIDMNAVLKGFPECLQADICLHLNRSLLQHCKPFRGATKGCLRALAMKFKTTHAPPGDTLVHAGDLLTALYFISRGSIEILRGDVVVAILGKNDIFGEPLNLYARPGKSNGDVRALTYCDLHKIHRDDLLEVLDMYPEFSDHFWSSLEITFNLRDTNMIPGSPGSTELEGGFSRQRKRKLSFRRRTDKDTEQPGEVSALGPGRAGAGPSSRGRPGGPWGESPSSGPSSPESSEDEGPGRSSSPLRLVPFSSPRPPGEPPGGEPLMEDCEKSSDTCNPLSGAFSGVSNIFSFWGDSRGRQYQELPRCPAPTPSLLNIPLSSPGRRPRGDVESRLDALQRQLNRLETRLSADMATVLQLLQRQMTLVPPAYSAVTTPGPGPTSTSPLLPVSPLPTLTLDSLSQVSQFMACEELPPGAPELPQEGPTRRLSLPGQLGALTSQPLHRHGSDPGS

Take `Cc1ccc(NC(=O)c2ccc(C)c(C(F)(F)F)c2)cc1C#Cc1nn(C2CCN(C)CC2)c2ncnc(N)c12`: the values for the negative-log IC50 (pIC50) with MDA-MB-435, in the series on MDA-MB-231 [1] and with HepG2 were 7.40, 7.36 and < 5.00, respectively. In addition, the inhibition in vivo at 40 mg/kg/day in the series with MDA-MB-231 [2] is 69.8%. Moreover, in [3], the Activity is -4.5%. In series [4], the mortality at 504 h was determined as 0%.
For the compound `Cc1ccc(NC(=O)c2cccc(C(F)(F)F)c2)cc1C#Cc1nn(C[C@H](C)CO)c2ncnc(N)c12`, the inhibition in vivo at 40 mg/kg/day in the series with MDA-MB-231 [5] worked out at 77.3%. In addition, the Activity in series [6] is on record as -8.2%. Besides, the pIC50 was 8.00 in the series on MDA-MB-435, < 4.52 in series [7], 8.00 in the series with MDA-MB-231 [1] and < 5.00 in the series with HepG2. For the same compound, the mortality at 360 h in series [8] came out at 0%.
With `Cc1ccc(NC(=O)c2cccc(C(F)(F)F)c2)cc1C#Cc1nn(C2CCN(C)CC2)c2ncnc(N)c12`, the negative logarithm of the IC50 (pIC50) in the series on MDA-MB-435 was 7.10; in series [7] it was 6.22; with MDA-MB-231 [1], 7.89; in the series on HepG2, < 5.00. In addition, in the series with MDA-MB-231 [2], the inhibition in vivo at 40 mg/kg/day is 90.7%. Besides, the Activity in [3] is -3.1%. Besides, the mortality at 504 h in [4] is 0%.
`Cc1ccc(NC(=O)c2ccc(Cl)cc2)cc1C#Cc1nn(C2CCN(C)CC2)c2ncnc(N)c12`: the negative-log IC50 (pIC50) in the series on MDA-MB-435 is 6.95; in the series on MDA-MB-231 [1] it was 7.48; in the series with HepG2 it was 5.12. The inhibition in vivo at 40 mg/kg/day in the series on MDA-MB-231 [2] amounted to 90.1%. Also, the Activity in [3] is given as -16%. Besides, the mortality at 504 h in series [4] turned out to be 0%.
For `Cc1ccc(NC(=O)c2cccc(C(F)(F)F)c2)cc1C#Cc1nn(C[C@@H](C)CO)c2ncnc(N)c12`, in the series with MDA-MB-231 [5], the inhibition in vivo at 40 mg/kg/day was determined as 78.1%. In series [6], the Activity is given as -3.2%. In addition, the pIC50 with MDA-MB-435 is 8.00; in series [7], < 4.52; with MDA-MB-231 [1], 7.77; in the series on HepG2, 5.02. The mortality at 360 h in [8] worked out at 0%.
Regarding `Cc1ccc(NC(=O)c2ccc(C)c(C(F)(F)F)c2)cc1C#Cc1nn(C[C@H](C)CO)c2ncnc(N)c12`, the inhibition in vivo at 40 mg/kg/day with MDA-MB-231 [5] turned out to be 97.1%. In series [6], the Activity is reported as -11.3%. The pIC50 is 7.21 in the series with MDA-MB-435, < 4.52 in series [7], 7.37 in the series with MDA-MB-231 [1] and < 5.00 in the series on HepG2. Besides, in series [8], the mortality at 360 h amounted to 0%.
Take `Cc1ccc(NC(=O)c2cnc(C(C)(C)C)s2)cc1C#Cc1nn(C2CCN(C)CC2)c2ncnc(N)c12`: the negative-log IC50 (pIC50) in the series with MDA-MB-435 is 7.70; in the series with MDA-MB-231 [1], 7.11; with HepG2, < 5.00. The inhibition in vivo at 40 mg/kg/day in the series on MDA-MB-231 [2] was determined as 87%. The Activity in [3] is on record as -5.3%. In series [4], the mortality at 504 h came to 0%.
Turning to `Cc1ccc(NC(=O)c2ccc(Cl)c(C(F)(F)F)c2)cc1C#Cc1nn([C@H]2CC[C@H](O)CC2)c2ncnc(N)c12`, the inhibition in vivo at 40 mg/kg/day in the series with MDA-MB-231 [5] turned out to be 96.1%. The Activity in series [6] is -13.4%. In addition, the pIC50 in the series on MDA-MB-435 is 7.43; in series [7], < 4.52; in the series with MDA-MB-231 [1] it was 7.80; with HepG2, < 5.00. For the same compound, the mortality at 360 h in series [8] came to 0%.
For `Cc1ccc(NC(=O)c2ccc(Cl)c(C(F)(F)F)c2)cc1C#Cc1nn(C2CCN(C)CC2)c2ncnc(N)c12`, the pIC50 in the series with MDA-MB-435 was 7.57; with MDA-MB-231 [1], 7.51; in the series with HepG2 it was < 5.00. In addition, the inhibition in vivo at 40 mg/kg/day with MDA-MB-231 [2] is 70.5%. In addition, the Activity in [3] is -6.7%. For the same compound, in [4], the mortality at 504 h is 0%.
Take `Cc1ccc(NC(=O)c2ccc(Cl)c(C(F)(F)F)c2)cc1C#Cc1nn(C[C@H](C)CO)c2ncnc(N)c12`: the negative logarithm of the IC50 (pIC50) with MDA-MB-435 was 6.49; in [7], < 4.52; in the series on MDA-MB-231 [1], 7.77; in the series with HepG2, < 5.00.

The values are drawn from ChEMBL document CHEMBL4765233, “From Lead to Drug Candidate: Optimization of 3-(Phenylethynyl)-1H-pyrazolo[3,4-d]pyrimidin-4-amine Derivatives as Agents for the Treatment of Triple Negative Breast Cancer” (J Med Chem, 2016).
